Sampled rows, rich in hits. Any-hit rate of the full collection: about 2.6%.
MT stabilize HCS: microtubule stabilization, imaging screen. HeLa tubulin immunostaining HCS, 24 h; share of cells brighter than vehicle mean+2SD. % tubulin-high responders, % at 10 µM. actives 0.83% (n = 200,000). AID 2205;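 active = plate Z-score above 3 for both tubulin-high and condensed-nucleus cell shares, with cell loss under 80%, at 10 µM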;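 note: anti alpha tubulin signal scored within the nucleus-defined area of each cell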
b-catenin transl: alters nuclear translocation of beta-catenin in HeLa cells. immunofluorescence imaging. nuclear translocation activity, % at 5 µM. actives 0.3% (n = 190,000);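 active = nuclear translocation activity above 50% at 5 µM, with a well cell count of 50 or more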;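 note: per-cell ratio of nuclear to cytoplasmic median beta-catenin stain intensity; plate controls were DMSO negative control for no effect and GSK-3 inhibitor IX positive control for full effect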
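Read-out: Nuclear/cytoplasmic beta-catenin signal ratio, % activation | Assay system: Human HeLa cell line | Times: 24 h compound exposure at 37°C, 5% CO2 | Signal: Fluorescence imaging of beta-catenin antibody stain plus DAPI | Dosing: 5 µM primary, 0.02–20 µM confirmation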
NPY Y2 blocker: antagonists of human neuropeptide Y receptor Y2; NPY-Y2 expressing cells, antagonist mode; actives 0.99% (n = 140,000); P49146; inhibition, % at 2.7 µM; in the data active = inhibition above about 17%;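 note: 0% = vehicle with agonist challenge and 100% = reference antagonist with challenge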
Target sequence (P49146 whole entry, looked up): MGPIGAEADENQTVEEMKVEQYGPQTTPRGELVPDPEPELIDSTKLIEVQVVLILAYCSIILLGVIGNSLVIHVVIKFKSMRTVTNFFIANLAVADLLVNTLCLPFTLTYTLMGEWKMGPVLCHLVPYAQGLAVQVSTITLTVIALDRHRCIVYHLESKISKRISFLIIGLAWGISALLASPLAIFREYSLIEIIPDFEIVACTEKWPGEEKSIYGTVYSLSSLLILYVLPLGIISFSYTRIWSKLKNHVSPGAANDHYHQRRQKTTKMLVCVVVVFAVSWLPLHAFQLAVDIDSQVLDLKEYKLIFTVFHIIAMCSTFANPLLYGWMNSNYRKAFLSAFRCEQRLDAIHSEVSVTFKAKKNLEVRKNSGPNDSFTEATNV
NPY2 pot ag: potentiators or agonists of human neuropeptide Y receptor Y2; activation, % at 3.6 µM; cells expressing NPY-Y2, potentiator/agonist read-out; P49146; actives 0.45% (n = 220,000); AID 1359; in the data active = activation above about 27%;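 note: cells stimulated with NPY near EC25 plus isoproterenol at EC100; 0% = vehicle plus submaximal agonist and 100% = vehicle plus saturating agonist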
NPY1 pot ag: potentiates or activates human NPY-Y1 receptor; NPY-Y1 expressing cells, potentiator/agonist activation; activation, % at 3.6 µM; actives 0.37% (n = 220,000); AID 1304; in the data active = activation above about 33%, passing the limit was not always enough;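 note: cells stimulated with NPY at EC10 then isoproterenol at EC100; 0% = low agonist plus stimulus and 100% = saturating agonist plus stimulus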
NPY Y1 blocker: NPY-Y1 (human) receptor antagonism. inhibition, % at 3.6 µM. P25929. AID 1040. actives 1% (n = 200,000). HEK293-CNG Y1 cells, membrane potential fluorescence; NPY at EC95, then isoproterenol;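 active = inhibition above the campaign mean inhibition of all tested compounds plus 3 SD, cut at about 20% in these data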;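 note: 0% = DMSO wells given NPY plus isoproterenol and 100% = isoproterenol alone without NPY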
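Test system: HEK293 cells co-expressing NPY Y1 receptor and cyclic-nucleotide gated channel; Also added: NPY (25 nM), isoproterenol (1 µM), Ro 20-1724 (25 µM); Compound dosing: one concentration, 3.6 µM, in 0.4% DMSO; Timing: dye 3 h, compound 60 min room temperature, stimulation 45 min; Technique: Membrane-potential fluorescent dye readout.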
An asterisk follows results filed as active; nt = no result given.

SMILES	MT stabilize HCS	b-catenin transl	NPY Y2 blocker	NPY2 pot ag	NPY1 pot ag	NPY Y1 blocker
CCOc1ccccc1NC(=O)c1c(NC(=O)CNCc2ccco2)sc2c1CCC2	nt	-3	nt	nt	nt	nt
CN(C)c1ccc(C(=O)n2nnc3ccccc32)cc1	1	14	4	1	-17	4
Cc1ccc(S(=O)(=O)N/N=C\c2ccccc2OCc2ccccc2)cc1	25*	nt	5	-5	-16	6
Cc1oc(-c2cccs2)nc1CN1CCC(CO)(CCOc2ccccc2)CC1	2	1	nt	-15	-15	8
Oc1ccc(-c2csc(-c3cccnc3)n2)c(O)c1	12*	25	nt	0	-7	-3
COc1cccc(N2CCN(Cc3nc4scc(-c5ccccc5)c4c(=O)[nH]3)CC2)c1	15*	8	3	-2	-9	3
O=C(OCCN1C(=O)c2cccc3c(N4CCOCC4)ccc(c23)C1=O)c1ccc(Cl)cc1Cl	16*	80*	10	7	-6	0
COc1ccc(C)cc1NC(=O)C1CC(=O)N(Cc2ccco2)C1 (centres undefined)	2	-1	2	13	-11	1
COc1ccc(-n2c(SCC(=O)Nc3sc4c(c3C#N)CCCC4)nnc2-c2ccccc2OC)cc1	3	-3	4	6	28	-2
Cc1ccc(C(=O)n2c3ccccc3c3ccccc32)cc1	44*	96*	13	-24	-50	14
Cc1ccc2nc(/C(C#N)=N/O)[nH]c2c1	1	nt	-3	-7	-21	-3
CCOc1ccccc1NC(=O)CC1Nc2cc(C)c(C)cc2NC1=O (centres undefined)	23*	nt	7	0	-32	-1
Cc1ccc(S(=O)(=O)NCC(=O)OCC(=O)c2c(N)n(C)c(=O)n(C)c2=O)cc1	4	0	1	14	15	6
CCOC(=O)N1CCN(C(=O)c2ccc3c(=O)n4c(nc3c2)CCCCC4)CC1	6	2	-1	-3	14	1
Cc1ccc(NC(=S)NNC(=O)c2ccccc2OC(F)F)cc1	45*	1	1	2	2	-10
c1ccc2c(c1)nc(N1CCCCC1)c1ccccc12	nt	1	nt	-44	-23	nt
Nc1nnc(Sc2ccc(Cl)cc2[N+](=O)[O-])s1	6	-2	1	7	-11	-6
COC(=O)c1cc(C(=O)N2CCN(c3cccc(Cl)c3)CC2)cc([N+](=O)[O-])c1	13	100*	nt	-6	-5	16
O=C(N/N=C/c1ccc(F)cc1)c1sccc1OCc1ccc(F)cc1	34*	87*	23*	-39	-50	11
CCn1c(SCC(=O)N/N=C/c2ccc(C)s2)nc2ccccc21	20*	46	8	-5	-6	2
O=C(N/N=C/c1ccc(Cl)cc1)c1cc(-c2cccnc2)nc2ccccc12	14	-1	nt	-19	-2	5
CC(C)CC(=O)Nc1c2c(nn1-c1ccc(F)cc1)CSC2	3	2	3	100*	93*	-4
Clc1ccc(-n2c(SC/C=C/c3ccccc3)nnc2-c2cccnc2)cc1	2	-5	30*	-17	-43	23*
CCn1c(SCC(=O)Nc2ccc(OCc3ccccc3)cc2)nnc1-c1ccco1	nt	-1	nt	nt	nt	nt
O=C(Oc1ccc2ccc(OC(=O)N3CCCCCC3)cc2c1)N1CCCCCC1	3	0	8	1	-16	4
SMILES	MT stabilize HCS	b-catenin transl	NPY Y2 blocker	NPY2 pot ag	NPY1 pot ag	NPY Y1 blocker
O=C(O)/C=C/c1ccc(S(=O)(=O)NCc2cccnc2)cc1	nt	-1	nt	13	11	nt
O=C(O)/C=C\C(=O)Nc1ccccc1C(=O)N1CCN(c2ccc(Cl)cc2)CC1	2	-2	1	31*	91*	2
CC(=O)Cc1nsc(NC(=O)c2ccc(-c3cc(Cl)ccc3Cl)o2)n1	26*	132*	nt	-18	-5	7
C=CCOc1ccc2ccccc2c1CNCCCN1CCOCC1	3	1	20*	-18	-19	21*
Cc1ccc2cc(CN(CCN(C)C)C(=S)Nc3ccccc3)c(=O)[nH]c2c1C	3	0	nt	4	-14	11
COC(=O)Nc1ccc(S(=O)(=O)N2c3ccccc3CCC2C)cc1 (centres undefined)	19*	8	0	1	9	5
CC1(C)Cc2nc3sc4c(SCC(=O)NCc5ccco5)ncnc4c3cc2CO1	29*	59*	-2	-11	-13	13
O=C(Cn1nnc(-c2ccccc2NC(=O)c2ccco2)n1)Nc1ccccc1	14	0	1	-2	-14	2
CCOC(=O)c1ccc(NC(=S)NCCc2ccc(F)cc2)cc1	6	4	nt	5	-3	5
Cc1ccccc1NC(=O)c1sc(Cl)nc1C	3	-2	3	-2	6	-3
Cc1ccc(CNCC(O)(c2ccc(F)cc2)c2ccc(F)cc2)cc1	2	nt	19*	-31	-59	23*
COc1ccccc1N=c1oc2cc(O)ccc2cc1C(=O)NCC1CCCO1 (centres undefined)	1	0	21*	0	-19	24*
O=C(c1cccc([N+](=O)[O-])c1)N1CCN(c2cccc(Cl)c2)CC1	27*	14	-1	6	6	0
Cc1cc(C)cc(Nc2c3c(nc4ncnn24)CCC3)c1	12*	0	nt	-18	-7	6
C=CCOc1c(Br)cc(/C=N/n2c(CC)n[nH]c2=S)cc1Br	4	nt	9	7	9	3
CCOC(=O)c1ccc(N2C(=O)C3CC=C(C)CC3C2=O)cc1 (centres undefined)	4	-2	0	-26	-27	25*
O=C(/C=C/c1ccccc1)NC(=S)Nc1ccc(N2CCOCC2)c(Cl)c1	1	-2	6	1	-3	7
c1ccc2c(N3CCCCC3)nc(N3CCCC3)nc2c1	2	nt	32*	-29	-53	56*
CCC1(C)Cc2c(sc3c2c2ncnn2c2nnc(SCC(=O)NCc4ccco4)n32)CO1 (centres undefined)	13*	-2	1	7	14	0
Cc1ccc(NC(=O)c2cc(-c3ccccc3)nn2-c2ccccc2)cc1	3	0	2	16	33	2
Cc1ccc(SCc2nc3ccccc3n2CC(=O)Nc2ccccc2)cc1	1	-3	8	-10	-21	-3
COc1ccccc1NC(=O)c1cc2cc(Br)ccc2cc1O	nt	4	nt	86*	96*	nt
COC(=O)CSC1=C(C#N)C(c2ccc(C)o2)CC(=O)N1 (centres undefined)	17*	2	nt	-23	-4	8

From PubChem
